# Data published in ChEMBL document CHEMBL1154678, “beta-Lactams derived from a carbapenem chiron are selective inhibitors of human fatty acid amide hydrolase versus human monoacylglycerol lipase” (J Med Chem, 2009).
# T1: Fatty-acid amide hydrolase 1 (Homo sapiens, UniProt O00519)
# T1 sequence (O00519 whole entry): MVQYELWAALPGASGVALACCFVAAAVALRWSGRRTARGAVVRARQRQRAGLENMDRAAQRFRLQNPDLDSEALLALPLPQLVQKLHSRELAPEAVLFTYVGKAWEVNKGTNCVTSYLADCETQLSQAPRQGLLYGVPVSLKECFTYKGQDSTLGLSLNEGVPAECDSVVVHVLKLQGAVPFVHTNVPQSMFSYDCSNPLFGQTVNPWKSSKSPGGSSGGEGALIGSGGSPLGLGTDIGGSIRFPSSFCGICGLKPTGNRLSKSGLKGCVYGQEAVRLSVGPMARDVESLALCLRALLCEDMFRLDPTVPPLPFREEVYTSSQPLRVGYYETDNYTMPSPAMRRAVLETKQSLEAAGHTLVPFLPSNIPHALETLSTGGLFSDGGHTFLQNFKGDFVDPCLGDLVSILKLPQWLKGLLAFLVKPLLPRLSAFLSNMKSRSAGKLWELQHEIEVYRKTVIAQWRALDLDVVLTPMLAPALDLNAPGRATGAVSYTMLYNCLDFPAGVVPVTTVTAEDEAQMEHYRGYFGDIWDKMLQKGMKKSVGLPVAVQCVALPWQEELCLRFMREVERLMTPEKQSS
# T2: Monoglyceride lipase (Homo sapiens) (UniProt Q99685)
# T2 sequence (whole entry): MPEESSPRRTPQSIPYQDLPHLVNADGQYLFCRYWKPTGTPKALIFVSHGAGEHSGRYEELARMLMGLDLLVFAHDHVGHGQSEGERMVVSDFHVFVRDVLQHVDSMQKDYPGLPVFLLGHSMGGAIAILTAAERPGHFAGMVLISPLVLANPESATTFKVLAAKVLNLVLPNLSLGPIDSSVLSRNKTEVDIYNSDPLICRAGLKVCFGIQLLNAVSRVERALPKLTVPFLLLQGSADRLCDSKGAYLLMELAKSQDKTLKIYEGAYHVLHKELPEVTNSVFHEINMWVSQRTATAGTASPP
# T3: Monoglyceride lipase (Homo sapiens, UniProt Q99685)
# T3 sequence (Q99685 whole entry): T2 sequence (whole entry)
# B1: Fatty-acid amide hydrolase 1 (Homo sapiens), O00519 (protein)
# chain: T1 sequence (O00519 whole entry)
# Key:
# [1] = target: T1, Fatty-acid amide hydrolase 1; experiment: Inhibition of human recombinant FAAH using [3H]anandamide by competitive hydrolysis assay
# Summary of the method: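 Compounds were added in DMSO, with DMSO alone as control, plus [3H]-AEA at 2 μM final, 37 °C for 10 min. The reaction was stopped on ice with cold chloroform/methanol (1:1), and the aqueous phase was counted by LSC with the buffer-only blank subtracted. IC50 is the mean of three independent experiments.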
# [2] = target: T2, Monoglyceride lipase (Homo sapiens); experiment: Inhibition of human recombinant MGL using 2-oleoylglycerol at 100 uM by competitive hydrolysis assay
# [3] = target: T2, Monoglyceride lipase (Homo sapiens); experiment: Inhibition of human recombinant MGL using 2-oleoylglycerol at 1 uM by competitive hydrolysis assay
# [4] = target: T3, Monoglyceride lipase; experiment: Inhibition of human recombinant MGL using 2-oleoylglycerol by competitive hydrolysis assay
# Summary of the method: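 Compounds were added in DMSO, with DMSO as control, plus [3H]-2-oleoylglycerol at 2 μM final, 37 °C for 10 min. Ice-cold chloroform/methanol (1:1) quench, and the methanol/buffer phase was counted by LSC with the blank subtracted. Results are means of three independent assays.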
# [5] = substrate: C=CCCC(=O)N1C[C@@H]([C@@H](C)OC(=O)CCCc2ccccc2)C1=O; experiment: Hydrolytic activity of human recombinant FAAH at 15 nM by liquid scintillation counting
# [6] = substrate: C=CCCC(=O)N1C[C@@H]([C@@H](C)OC(=O)CCCc2ccccc2)C1=O; experiment: Hydrolytic activity of human recombinant FAAH at 45 nM by liquid scintillation counting
Molecule,IC50 [1],inhibition [2],inhibition [3],IC50 ([4]; read-out: IC50),IC50 [4],Vmax [5],Vmax [6]
CC(=O)O[C@@H]1[C@@H]([C@@H](C)OC(=O)Cc2ccc(-c3ccccc3)cc2)C(=O)N1C(=O)CCc1ccccc1,826 nM,66%,–,–,–,–,–
C=CCCC(=O)O[C@H](C)[C@H]1C(=O)N(C(=O)CCC=C)[C@@H]1OC(C)=O,1900 nM,99%,33%,133000 nM,–,–,–
C[C@@H](OC(=O)CCc1ccccc1)[C@@H]1CN(C(=O)CCc2ccccc2)C1=O,157 nM,100%,0%,–,–,–,–
C=CCCC(=O)N1C[C@@H]([C@@H](C)O)C1=O,7900 nM,89%,8%,–,–,–,–
C[C@@H](O)[C@@H]1CN(C(=O)CCc2ccccc2)C1=O,409000 nM,8%,–,–,–,–,–
C[C@@H](OC(=O)CCCc1ccccc1)[C@@H]1CN(C(=O)CCc2ccccc2)C1=O,49 nM,100%,0%,–,–,–,–
C[C@@H](OC(=O)CCc1ccccc1)[C@@H]1CN(C(=O)CCCc2ccccc2)C1=O,57 nM,54%,–,–,–,–,–
C[C@@H](OC(=O)Cc1ccc(-c2ccccc2)cc1)[C@@H]1CNC1=O,6500 nM,16%,–,–,–,–,–
C[C@@H](OC(=O)CCCCc1ccccc1)[C@@H]1CN(C(=O)CCc2ccccc2)C1=O,91 nM,100%,0%,–,–,–,–
C[C@@H](OC(=O)CCCCc1ccccc1)[C@@H]1CN(C(=O)CCCc2ccccc2)C1=O,45 nM,59%,–,–,–,–,–
C=CCCC(=O)O[C@H](C)[C@@H]1CN(C(=O)CCC=C)C1=O,98 nM,99%,–,23300 nM,–,–,–
C=CCCCC(=O)O[C@H](C)[C@@H]1CN(C(=O)CCC=C)C1=O,32 nM,8%,–,4720 nM,4720 nM,–,–
C=CCCC(=O)N1C(=O)[C@H]([C@@H](C)O)[C@H]1OC(C)=O,537000 nM,16%,–,–,–,–,–
C=CCCC(=O)N1C[C@@H]([C@@H](C)OC(=O)CCCc2ccccc2)C1=O,5 nM,89%,–,4060 nM,–,–,–
C[C@@H](OC(=O)Cc1ccc(-c2ccccc2)cc1)[C@@H]1CN(C(=O)CCCCc2ccccc2)C1=O,236 nM,25%,–,–,–,–,–
C=CCCCC(=O)N1C[C@@H]([C@@H](C)OC(=O)Cc2ccc(-c3ccccc3)cc2)C1=O,14 nM,67%,–,14600 nM,–,–,–
CC(=O)O[C@@H]1[C@@H]([C@@H](C)OC(=O)CCCc2ccccc2)C(=O)N1C(=O)CCCc1ccccc1,3120 nM,100%,0%,–,–,–,–
C[C@@H](OC(=O)CCCc1ccccc1)[C@@H]1CN(C(=O)CCCc2ccccc2)C1=O,30 nM,100%,0%,–,–,–,–
CC(=O)O[C@@H]1[C@@H]([C@@H](C)O)C(=O)N1C(=O)CCc1ccccc1,224000 nM,48%,–,–,–,–,–
C[C@@H](OC(=O)Cc1ccc(-c2ccccc2)cc1)[C@@H]1CN(C(=O)CCCc2ccccc2)C1=O,32 nM,0%,–,–,–,–,–
C[C@@H](OC(=O)CCCc1ccccc1)[C@@H]1CN(C(=O)CCCCc2ccccc2)C1=O,449 nM,39%,–,–,–,–,–
CC(=O)O[C@@H]1[C@@H]([C@@H](C)OC(=O)CCCc2ccccc2)C(=O)N1C(=O)CCc1ccccc1,960 nM,100%,0%,–,–,–,–
CC(=O)O[C@@H]1[C@@H]([C@@H](C)OC(=O)CCc2ccccc2)C(=O)N1C(=O)CCc1ccccc1,2020 nM,100%,0%,–,–,–,–
CC(=O)O[C@@H]1[C@@H]([C@@H](C)O)C(=O)N1C(=O)CCCc1ccccc1,183000 nM,61%,–,–,–,–,–
CC(=O)O[C@@H]1[C@@H]([C@@H](C)OC(=O)CCc2ccccc2)C(=O)N1C(=O)CCCc1ccccc1,5120 nM,100%,0%,–,–,–,–
C[C@@H](OC(=O)Cc1ccc(-c2ccccc2)cc1)[C@@H]1CN(C(=O)CCc2ccccc2)C1=O,50 nM,31%,–,–,–,–,–
CC(=O)O[C@@H]1[C@@H]([C@@H](C)OC(=O)Cc2ccc(-c3ccccc3)cc2)C(=O)N1C(=O)CCCc1ccccc1,708 nM,100%,0%,–,–,–,–
C=CCCCC(=O)N1C[C@@H]([C@@H](C)OC(=O)CCCc2ccccc2)C1=O,10 nM,85%,–,8510 nM,–,–,–
C=CCCC(=O)N1C[C@@H]([C@@H](C)OC(=O)Cc2ccc(-c3ccccc3)cc2)C1=O,12 nM,91%,–,1840 nM,–,–,–
B1,–,–,–,–,–,12.8 nmol/min/mg,11.9 nmol/min/mg
